# Laboratory results taken from ChEMBL document CHEMBL3400070, “Determination of the active stereoisomer of the MEP pathway-targeting antimalarial agent MMV008138, and initial structure-activity studies” (Bioorg Med Chem Lett, 2015).
# pIC50: −log10 of the molar value. The source made the active and inactive calls. No cut-off for these calls is given here.
# How the values were obtained:
# Type in all cases: functional
# Plasmodium falciparum [1] = assay: Antimalarial activity against MRA-150, chloroquine, pyrimethamine, mefloquine-resistant asexual blood stage Plasmodium falciparum Dd2 assessed as rescue at 10 uM after 72 hrs by SYBR green assay in presence of 200 uM IPP
# In short: (§1)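 Single-concentration test (10 or 20 μM) run with or without 200 μM IPP on ring-stage Dd2 cultures (1% hematocrit, 1% parasitemia) in human erythrocytes. Incubation was 72 h at 37 °C under reduced O2. Growth was read by SYBR green, with background from uninfected erythrocytes and normalisation to untreated DMSO vehicle controls.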
# Plasmodium falciparum [2] = assay: Antimalarial activity against MRA-150, chloroquine, pyrimethamine, mefloquine-resistant asexual blood stage Plasmodium falciparum Dd2 after 72 hrs by SYBR green assay; conditions: Dd2, 72 h
# In short: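 Dd2 parasites were kept in O-positive human erythrocytes in RPMI 1640 with Albumax I, hypoxanthine and HEPES. Ring-stage cultures (1% hematocrit, 1% parasitemia) were given eight- or ten-point dilutions of 20 to 0.02 μM in 0.1% DMSO for 72 h at 37 °C under low O2. Growth was read by SYBR green, with uninfected-erythrocyte background and normalisation to untreated 0.1% DMSO controls. IC50 came from a four-parameter variable-slope fit, mean of ≥2 independent experiments ± S.D.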
# Plasmodium falciparum [3] = assay: Antimalarial activity against MRA-150, chloroquine, pyrimethamine, mefloquine-resistant asexual blood stage Plasmodium falciparum Dd2 at 10000 nM after 72 hrs by SYBR green assay; conditions: Dd2, 72 h, read-out: GI; in short: as §1
# Plasmodium falciparum [4] = assay: Antimalarial activity against MRA-150, chloroquine, pyrimethamine, mefloquine-resistant asexual blood stage Plasmodium falciparum Dd2 assessed as rescue at 2.5 uM after 72 hrs by SYBR green assay in presence of 200 uM IPP
# Escherichia coli = assay: Antibacterial activity against Escherichia coli BL21(DE3) after 18 hrs by cell density meter
# In short: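 Overnight culture (37 °C, 200 rpm) diluted 100-fold into LB, grown to OD600 ~0.6, then diluted 10,000-fold; mixed 1:1 with compound prediluted in LB at 500, 250 and 125 μM; 5% DMSO final. Incubated 18 h, 37 °C, 200 rpm; growth normalized to untreated inoculum and compared with 5% DMSO vehicle; controls fosmidomycin 100 μM, uninoculated medium; three independent experiments.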
# Plasmodium falciparum [5] = assay: Antimalarial activity against MRA-150, chloroquine, pyrimethamine, mefloquine-resistant asexual blood stage Plasmodium falciparum Dd2 assessed as rescue after 72 hrs by SYBR green assay in presence of 200 uM IPP; conditions: Dd2, 72 h
# In short: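 Ring-stage Dd2 cultures (1% hematocrit, 1% parasitemia, human erythrocytes) were grown with 200 μM IPP and a 10 to 0.02 μM serial dilution for 72 h at 37 °C under reduced O2. Growth was read by SYBR green and normalised to untreated 0.1% DMSO controls. Data are the mean ± S.D. of two or more independent experiments.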
# Plasmodium falciparum [6] = assay: Antimalarial activity against MRA-150, chloroquine, pyrimethamine, mefloquine-resistant asexual blood stage Plasmodium falciparum Dd2 at 20000 nM after 72 hrs by SYBR green assay; conditions: Dd2, 72 h, read-out: GI; in short: as §1
# Plasmodium falciparum [7] = assay: Antimalarial activity against MRA-150, chloroquine, pyrimethamine, mefloquine-resistant asexual blood stage Plasmodium falciparum Dd2 assessed as rescue at 20 uM after 72 hrs by SYBR green assay in presence of 200 uM IPP; in short: as §1
# Plasmodium falciparum [8] = assay: Antimalarial activity against MRA-150, chloroquine, pyrimethamine, mefloquine-resistant asexual blood stage Plasmodium falciparum Dd2 assessed as rescue at 5 uM after 72 hrs by SYBR green assay in presence of 200 uM IPP
smiles,measurement,setting,value
NC(=O)[C@@H]1Cc2c([nH]c3ccccc23)[C@@H](c2ccc(Cl)cc2Cl)N1,Activity,Plasmodium falciparum [1],50%
same,pIC50,Plasmodium falciparum [2],5.92
COc1ccc([C@H]2N[C@H](C(=O)O)Cc3c2[nH]c2ccccc32)cc1OC,pIC50,Plasmodium falciparum [2],< 4.70
Cc1ccc([C@@H]2N[C@H](C(=O)O)Cc3c2[nH]c2ccccc32)c(C)c1,pIC50,Plasmodium falciparum [2],< 5.00
CCCCNC(=O)[C@@H]1Cc2c([nH]c3ccccc23)[C@@H](c2ccc(Cl)cc2Cl)N1,inhibition of growth at 10 µM,Plasmodium falciparum [3],80%
CNC(=O)[C@@H]1Cc2c([nH]c3ccccc23)[C@@H](c2ccc(C)cc2C)N1,inhibition of growth at 10 µM,Plasmodium falciparum [3],70%
CNC(=O)[C@@H]1Cc2c([nH]c3ccccc23)[C@@H](c2ccc(C)cc2Cl)N1,Activity,Plasmodium falciparum [4],100%
same,pIC50,Plasmodium falciparum [2],6.47
same,Activity,Escherichia coli,inactive
Cc1ccc([C@H]2N[C@H](C(=O)O)Cc3c2[nH]c2ccccc32)c(Cl)c1,Activity,Plasmodium falciparum [4],100%
same,pIC50,Plasmodium falciparum [2],6.39
same,Activity,Escherichia coli,inactive
same,pIC50,Plasmodium falciparum [5],< 5.00
O=C(O)[C@H]1Cc2c([nH]c3ccccc23)[C@@H](c2ccc(Cl)cc2Cl)N1,Activity,Plasmodium falciparum [1],60%
same,pIC50,Plasmodium falciparum [2],5.52
Cc1cc(Cl)ccc1[C@H]1N[C@H](C(=O)O)Cc2c1[nH]c1ccccc21,Activity,Plasmodium falciparum [4],100%
same,pIC50,Plasmodium falciparum [2],6.15
same,Activity,Escherichia coli,inactive
same,pIC50,Plasmodium falciparum [5],< 5.00
O=C(O)[C@@H]1Cc2c([nH]c3ccccc23)[C@@H](c2ccccc2Cl)N1,Activity,Plasmodium falciparum [1],60%
same,pIC50,Plasmodium falciparum [2],5.48
O=C(O)[C@@H]1Cc2c([nH]c3ccccc23)[C@@H](c2ccc(Cl)cc2)N1,Activity,Plasmodium falciparum [1],50%
same,pIC50,Plasmodium falciparum [2],5.93
CNC(=O)[C@@H]1Cc2c([nH]c3ccccc23)[C@@H](c2ccc(Cl)cc2C)N1,Activity,Plasmodium falciparum [1],50%
same,pIC50,Plasmodium falciparum [2],5.73
CNC(=O)[C@@H]1Cc2c([nH]c3ccccc23)[C@@H](c2ccc(C(F)(F)F)cc2C(F)(F)F)N1,pIC50,Plasmodium falciparum [2],< 5.00
COc1ccc([C@H]2N[C@H](C(=O)O)Cc3c2[nH]c2ccccc32)c(OC)c1,pIC50,Plasmodium falciparum [2],< 4.70
O=C(O)[C@@H]1Cc2c([nH]c3ccccc23)[C@H](c2ccc(F)cc2F)N1,pIC50,Plasmodium falciparum [2],< 4.70
COC(=O)[C@@H]1Cc2c([nH]c3ccccc23)[C@@H](c2ccccc2)N1,inhibition of growth at 20 µM,Plasmodium falciparum [6],20%
Clc1ccc(C2NCCc3c2[nH]c2ccccc32)c(Cl)c1 (racemic),pIC50,Plasmodium falciparum [2],5.00
O=C(NC1CCCCC1)[C@@H]1Cc2c([nH]c3ccccc23)[C@@H](c2ccc(Cl)cc2Cl)N1,Activity,Plasmodium falciparum [1],0%
same,pIC50,Plasmodium falciparum [2],5.55
O=C(O)[C@@H]1Cc2c([nH]c3ccccc23)[C@H](c2ccc(Cl)cc2Cl)N1,pIC50,Plasmodium falciparum [2],< 5.00
O=C(O)C1Cc2c([nH]c3ccccc23)C(c2ccc(Cl)cc2Cl)N1 (stereo not given),Activity,Plasmodium falciparum [4],100%
same,pIC50,Plasmodium falciparum [2],6.68
O=C(O)[C@@H]1Cc2c([nH]c3ccccc23)[C@@H](c2ccc(Cl)cc2Cl)N1,Activity,Plasmodium falciparum [4],100%
same,pIC50,Plasmodium falciparum [2],6.60
same,Activity,Escherichia coli,inactive
same,pIC50,Plasmodium falciparum [5],< 5.00
O=CN(O)CCCP(=O)(O)O [FOSMIDOMYCIN],Activity,Plasmodium falciparum [1],100%
CN1CC(=O)N2[C@H](c3ccc4c(c3)OCO4)c3[nH]c4ccccc4c3C[C@@H]2C1=O [TADALAFIL],pIC50,Plasmodium falciparum [2],< 4.70
CNNC(=O)[C@@H]1Cc2c([nH]c3ccccc23)[C@@H](c2ccc(Cl)cc2Cl)N1,Activity,Plasmodium falciparum [1],80%
same,pIC50,Plasmodium falciparum [2],5.71
O=C(O)[C@@H]1Cc2c([nH]c3ccccc23)[C@@H](c2ccccc2)N1,pIC50,Plasmodium falciparum [2],< 5.00
O=C(O)[C@@H]1Cc2c([nH]c3ccccc23)[C@@H](c2ccc(C(F)(F)F)cc2C(F)(F)F)N1,pIC50,Plasmodium falciparum [2],< 5.00
Cc1ccc([C@@H]2N[C@H](C(=O)O)Cc3c2[nH]c2ccccc32)c(Cl)c1,pIC50,Plasmodium falciparum [2],< 5.00
COC(=O)[C@@H]1Cc2c([nH]c3ccccc23)[C@@H](c2ccc(Cl)cc2Cl)N1,pIC50,Plasmodium falciparum [2],5.17
same,Activity,Plasmodium falciparum [7],20%
Cc1ccc([C@H]2N[C@H](C(=O)O)Cc3c2[nH]c2ccccc32)c(C)c1,inhibition of growth at 10 µM,Plasmodium falciparum [3],70%
O=C(O)[C@H]1Cc2c([nH]c3ccccc23)[C@H](c2ccc(Cl)cc2Cl)N1,pIC50,Plasmodium falciparum [2],< 5.00
CC(C)NC(=O)[C@@H]1Cc2c([nH]c3ccccc23)[C@@H](c2ccc(Cl)cc2Cl)N1,inhibition of growth at 10 µM,Plasmodium falciparum [3],50%
CNC(=O)[C@@H]1Cc2c([nH]c3ccccc23)[C@@H](c2ccc(F)cc2F)N1,Activity,Plasmodium falciparum [4],100%
same,pIC50,Plasmodium falciparum [2],5.92
same,Activity,Escherichia coli,inactive
CNC(=O)[C@@H]1Cc2c([nH]c3ccccc23)[C@@H](c2ccc(Cl)cc2Cl)N1,Activity,Plasmodium falciparum [4],100%
same,pIC50,Plasmodium falciparum [2],6.72
same,Activity,Escherichia coli,inactive
same,pIC50,Plasmodium falciparum [5],< 5.00
O=C(O)[C@@H]1Cc2c([nH]c3ccccc23)[C@H](c2ccccc2)N1,pIC50,Plasmodium falciparum [2],< 5.00
O=C(O)[C@@H]1Cc2c([nH]c3ccccc23)[C@@H](c2ccc(F)cc2F)N1,pIC50,Plasmodium falciparum [2],6.11
same,Activity,Escherichia coli,inactive
same,pIC50,Plasmodium falciparum [5],< 5.00
same,Activity,Plasmodium falciparum [8],100%
COC(=O)[C@H]1Cc2c([nH]c3ccccc23)[C@H](c2ccc(Cl)cc2Cl)N1,pIC50,Plasmodium falciparum [2],5.11
same,Activity,Plasmodium falciparum [7],0%
